Measurements of several laboratories.
Compare with care: the assays were run in different laboratories.
Target: Serine/threonine-protein kinase MARK2 (MARK2, Homo sapiens, UniProt Q7KZI7)

Cc1nn(CC(F)(F)F)cc1Nc1nccc(NCCCNC(=O)C2CCC2)n1 — remaining activity (enzyme activity; inhibitor; radiometric; 1 µM): 103%
CNC(=O)c1cc(Oc2ccc(NC(=O)Nc3ccc(Cl)c(C(F)(F)F)c3)cc2)ccn1 — inhibition (enzyme activity; inhibitor; 10 µM): 26%
COc1cccc2c(NCc3ccccc3)nc(-n3c(N)nc4ccccc43)nc12 — inhibition (target engagement in cells; inhibitor; chemoproteomics; 20 mM): -7.2%
NS(=O)(=O)c1ccc(CNc2ccnc(Nc3cccc(CN4CCOCC4)c3)n2)cc1 — remaining activity (enzyme activity; inhibitor; radiometric; 1 µM): 102%
CCCCN(CCCC)C(=O)CN1C[C@@H](c2cc(OC)c3c(c2)OCO3)[C@H](C(=O)O)[C@H]1CC(C)(C)CCC — remaining binding (cell-free assay; competition with immobilised ligand; 1 µM): 100%
Cc1cc(NC(=O)c2cccc3cc(-c4cccc5[nH]nc(N)c45)ccc23)ccc1F — activity vs control (enzyme activity; inhibitor; 0.1 µM): 94%
O=C1Nc2ccc(Cl)cc2C1=Cc1cc(Cl)c(O)c(Cl)c1 — remaining signal (cell-free assay; 0.5 µM): 79.7%
CN(C)C1CCN(CC#Cc2nn(C3CCCC3)c3nc(NCc4ccccc4)ncc23)C1 (stereo not drawn) — inhibition (enzyme activity; inhibitor; FRET; 0.1 µM): 4%
O=C(N[C@H]1CCCCC/C=C\C2C[C@@]2(C(=O)O)NC(=O)[C@@H]2C[C@@H](Oc3ccncc3)CN2C1=O)OC1CCCC1 (stereo partly drawn) — remaining binding (binding; competition with immobilised ligand; 1 µM): 81%
CNc1cccc2cc(C(=O)Nc3ccc(C(=O)O)cc3)c(=O)[nH]c12 — inhibition (enzyme activity; inhibitor; 10 µM): -5.3%
Cc1c(NC(=O)c2cc(C(N)=O)nc3cc(F)ccc23)c(C(F)(F)F)nn1Cc1ccc(C#N)cc1 — remaining binding (cell-free assay; competition with immobilised ligand; 1 µM): 97%
N#CCCc1ccc2c(c1)-c1[nH]c3ccc([N+](=O)[O-])cc3c1CC(=O)N2 — remaining signal (cell-free assay; 0.5 µM): 65.5%
O=C(NCCCNc1nc(Nc2cccc(NC(=O)N3CCCC3)c2)ncc1Br)C1CCC1 — remaining activity (enzyme activity; inhibitor; radiometric; 1 µM): 2%
O=C(Nc1cccnn1)N1CC(C/C=C/c2cncc(Oc3ccc(C(F)(F)F)cn3)n2)C1 — remaining binding (cell-free assay; competition with immobilised ligand; 1 µM): 80%
O=C(NCCCNc1nc(Nc2cccc(CN3CCOCC3)c2)ncc1C1CC1)C1CCC1 — remaining activity (enzyme activity; inhibitor; radiometric; 1 µM): 4%
COc1cc2ncnc(Nc3ccc(Oc4ccccc4)c(C)c3C)c2cc1OC — inhibition (enzyme activity; inhibitor; 1 µM): 6%
O=C(NCCCNc1nc(Nc2cccc(NC(=O)N3CCCC3)c2)ncc1I)c1cccs1 — remaining activity (enzyme activity; inhibitor; radiometric; 1 µM): 3%
CN(C)C(=O)Cn1cc(-c2nc(C3(c4ccc(-c5cnc(N)nc5)cc4)CC3)no2)cn1 — remaining binding (cell-free assay; competition with immobilised ligand; 1 µM): 92%
